Shown are actives, neighbours in structure and some others; about 1.9% of the full set was active somewhere.
T cell modulator: modulators of CD8 T cell-vesicle binding, primary screen, mouse 2C CD8+ T cells, flow cytometry; 2C CD8+ T cell-vesicle binding; hits give low values; response (vesicle binding), % at 7 µM; actives 0.068% (n = 330,000); AID 2052, 2009;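 active means response, share of CD8 T cells binding vesicles, and their 90th percentile fluorescence all below set limits, cut at about 80% in these data, passing the limit was not always enough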;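 further: values below 100% mean blocked vesicle binding to the CD8+ T cells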
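Assay system: 2C TCR transgenic mouse naive CD8+ T cells, MACS-purified | Read-out: CD8+ gate FL2 mean fluorescence as % of same-row positive control | Signal: High-throughput flow cytometry with anti-B7-1 and anti-CD8 staining | Timing: Binding step 1.5 h, 37 °C, antibody labelling 20 min, ice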
Rce1 inhib: yeast Rce1p protease inhibitors, primary screen, biochemical, fluorescence, cell-free homogeneous. actives 0.27% (n = 290,000). yeast membranes, quenched prenylated peptide cleavage fluorescence. calls only. CAAX prenyl protease 2 (Saccharomyces cerevisiae (strain ATCC 204508 / S288c)), Q03530;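 active means fall in fluorescence gain of 50% or more versus controls, with final raw signal at or below 3038400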
Target sequence (Q03530 whole entry, looked up): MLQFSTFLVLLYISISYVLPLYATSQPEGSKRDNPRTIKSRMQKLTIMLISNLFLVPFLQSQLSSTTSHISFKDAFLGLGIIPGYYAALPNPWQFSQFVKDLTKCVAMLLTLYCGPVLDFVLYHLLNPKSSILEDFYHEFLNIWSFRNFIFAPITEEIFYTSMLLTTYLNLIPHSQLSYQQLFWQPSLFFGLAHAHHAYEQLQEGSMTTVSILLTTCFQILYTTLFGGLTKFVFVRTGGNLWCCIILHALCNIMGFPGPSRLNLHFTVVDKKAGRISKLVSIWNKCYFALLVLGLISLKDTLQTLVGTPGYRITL
V-ATPase pH: regulators of yeast V-ATPase proton pumping, primary screen, pHLuorin cytosolic pH fluorescence | S. cerevisiae | response, % at 10 µM | actives 0.37% (n = 350,000); in the data active means response mostly above about 7.3%, no sharp cut-off; inactive means mostly below about 5.4%; further: actives read high
proKLK7 act: proKLK7 zymogen activators, primary screen, biochemical, fluorescence intensity; Kallikrein-7 (Homo sapiens), P49862; purified proKLK7, EDANS-DABCYL substrate fluorescence; 100% is mature enzyme control, 0% vehicle; activation, % at 7 µM; actives 0.9% (n = 370,000);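 active means activation above the mean of all tested compounds plus 3 SD, computed per campaign excluding outliers beyond control limits, cut at about 13% in these data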
Target sequence (P49862 whole entry, looked up): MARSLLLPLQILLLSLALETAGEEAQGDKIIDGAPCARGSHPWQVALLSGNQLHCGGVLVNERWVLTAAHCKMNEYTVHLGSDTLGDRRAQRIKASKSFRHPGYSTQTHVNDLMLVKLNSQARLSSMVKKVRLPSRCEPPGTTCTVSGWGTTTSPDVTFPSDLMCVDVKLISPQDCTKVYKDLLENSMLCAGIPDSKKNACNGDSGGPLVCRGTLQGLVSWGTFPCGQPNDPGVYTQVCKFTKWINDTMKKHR
MIN6 prolif-1: inducers of MIN6 beta-cell proliferation, primary screen, ATP luminescence, uHTS. MIN6 cells proliferation, ATPlite luminescence, 48 h; cells starved in 0.2% serum; 100% = growth in 10% serum. proliferation, % at 10 µM. actives 0.29% (n = 330,000);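 active means compounds whose signal lies at least 3.5 SD above the mean of all wells on their plate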
Yeast superoxide: reduction of superoxide in aged yeast, primary screen, HTS; S. cerevisiae aged cells, superoxide DHE fluorescence; hits give low values; superoxide response (% of plate mean), % at 10 µM; actives 0.18% (n = 330,000);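 active means superoxide response under a set limit, about three screen SD below normal, cut at about 65% in these data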;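 further: yeast aged for seven days with compound at 30 °C before DHE staining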
MIN6 prolif-2: inducers of beta-cell proliferation in MIN6, confirmation, MIN6 cells, mouse. shares compounds with MIN6 prolif-1. ATPlite luminescence, 48 h; cells kept in 0.2% serum; scaled between 0.2% and 10% serum. proliferation increase, % at 50 µM. 920 tested, under 10 active. AID 463095, 2010;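 active means proliferation increase above 40% at any of the four tested concentrations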
Each line names hits and unclear results; the compound was inactive in the other large screens (follow-up assays come after a bar, where shown).

COc1ccc(C(=O)NNS(=O)(=O)c2ccccc2)cc1	MIN6 prolif-1 0.0 | MIN6 prolif-2 inactive
CCOC(=O)c1ccc(NC(=O)CC2SC3=NCCN3C2=O)cc1 (configuration not stated)	MIN6 prolif-1 5.8 | MIN6 prolif-2 inactive
CCN(c1ccccc1)S(=O)(=O)c1ccc(C(=O)Nc2ccccn2)cc1	none
O=C(Nc1cccc2cccnc12)c1ccc(Cl)cc1	MIN6 prolif-1 5.9 | MIN6 prolif-2 inactive
COc1ccc(C2CC(c3cccc(OC)c3)n3nc(N)nc3N2)cc1 (configuration not stated)	MIN6 prolif-1 9.1 | MIN6 prolif-2 inactive
O=C(c1coc(=O)c(Br)c1)N1CCC(C(O)(c2ccccc2)c2ccccc2)CC1	none
COc1ccc(NS(=O)(=O)c2ccc(OC)c(OC)c2)cc1OC	none (no result: Rce1 inhib)
O=C(NCc1ccco1)c1c(O)c2cccc3c2n(c1=O)CCC3	MIN6 prolif-1 8.8 | MIN6 prolif-2 inactive
COC(=O)Cc1c([C@H](C)[C@@H](OC)c2ccccc2Br)nnn1Cc1ccccc1	none (no result: T cell modulator, Rce1 inhib, V-ATPase pH, MIN6 prolif-1, Yeast superoxide)
COC(=O)[C@]12C[C@H](CC(=O)N3CCOCC3)C(=O)N(Cc3ccccc3)C1=C[C@H](C1CCCC1)O[C@@H]2C	none (no result: T cell modulator, Rce1 inhib, V-ATPase pH, MIN6 prolif-1, Yeast superoxide)
C[C@H]1[C@@H](c2ccccc2)Oc2ccc(Cl)cc2S(=O)(=O)N1Cc1cccc(Cl)c1	none (no result: T cell modulator, Rce1 inhib, V-ATPase pH, MIN6 prolif-1, Yeast superoxide)
Cc1ccc(S(=O)(=O)N2CCCC(C(=O)NCCN3CCC(Cc4ccccc4)CC3)C2)cc1 (configuration not stated)	none (no result: T cell modulator, Rce1 inhib, V-ATPase pH, MIN6 prolif-1, Yeast superoxide)
Cc1cc(C(=O)CCC(=O)NCC(=O)Nc2c(C)cccc2C)c(C)s1	none (no result: Rce1 inhib)
CC(=O)c1cccc(CN2CCCC(C(=O)Nc3ccc(-c4ccco4)cc3)C2)c1 (configuration not stated)	none
O=C(Nc1ccc(Br)cc1)C1CC(O)CN1C(=O)OCc1ccccc1 (configuration not stated)	MIN6 prolif-1 10.8 | MIN6 prolif-2 inactive
COc1cc(-c2nc3ccccn3c2/N=C/c2ccc(F)cc2)ccc1O	none
COc1ccc([N+](=O)[O-])cc1NC(=O)c1ccc(N2C(=O)CCC2=O)cc1	MIN6 prolif-1 7.8 | MIN6 prolif-2 inactive
COc1ccc(NC(=O)CSc2ccccc2)cc1S(=O)(=O)N1CCCCC1	MIN6 prolif-1 4.7 | MIN6 prolif-2 inactive
CN(C)C(=O)c1ccc(NC(=O)COC(=O)C2(c3ccccc3)CCCC2)cc1	none (no result: Rce1 inhib)
CCSc1nnc(-c2ccc(S(=O)(=O)N3CCCC3)cc2)n1C	none
CC(C(=O)Nc1ccc(S(=O)(=O)N2CCCC2)cc1)N1CCCC(C(N)=O)C1 (configuration not stated)	none (no result: T cell modulator, Rce1 inhib, Yeast superoxide)
O=C(NCC(=O)N1CCC(Cc2ccccc2)CC1)c1ccccc1F	none (no result: T cell modulator, Rce1 inhib, MIN6 prolif-1, Yeast superoxide)
CNC(=O)c1ccccc1NC(=O)c1cccc(S(=O)(=O)N2CCCCC2)c1	MIN6 prolif-1 7.6 | MIN6 prolif-2 inactive
S=C(NCCN1CCOCC1)N/N=C/c1cccs1	MIN6 prolif-1 10.4 | MIN6 prolif-2 inactive
CC(C)[C@H](NC(=O)c1ccc(Cl)cc1Cl)C(=O)N1CCC[C@H]1C(=O)NCCc1ccccc1Cl	none (no result: T cell modulator, Rce1 inhib, V-ATPase pH, MIN6 prolif-1, Yeast superoxide)
COc1ccc(C[N+]2=C(N)N[C@@]3(C=C(C)Cn4c(=O)n(-c5ccccc5)c(=O)n43)C2)c(OC)c1	none (no result: T cell modulator, Rce1 inhib, V-ATPase pH, MIN6 prolif-1, Yeast superoxide)
CC(C)n1ncc2c(C(=O)NCc3cccnc3)cc(C3CC3)nc21	MIN6 prolif-1 11.4 (no result: T cell modulator, Rce1 inhib, Yeast superoxide) | MIN6 prolif-2 inactive
CCOC(=O)N1CCC(n2c(=S)[nH]c3cc(OCC)c(OCC)cc3c2=O)CC1	none
COC(=O)[C@]12C[C@H](CC(=O)N3CCOCC3)C(=O)N(CCC3=CCCCC3)C1=C[C@H](C(C)C)O[C@@H]2C1CC1	none (no result: T cell modulator, Rce1 inhib, V-ATPase pH, MIN6 prolif-1, Yeast superoxide)
COc1ccccc1CCC(=O)Nc1ccc(S(=O)(=O)Nc2nccs2)cc1	MIN6 prolif-1 13 | MIN6 prolif-2 inactive
COc1cc(-c2noc(C)c2C#CC2(O)CCCCC2)cc(OC)c1OC	MIN6 prolif-1 12 | MIN6 prolif-2 inactive
O=C(COC(=O)C1CCN(S(=O)(=O)c2c(Cl)cccc2Cl)CC1)NCc1ccco1	none (no result: Rce1 inhib)
CCOC(=O)c1[nH]c2ccc(Cl)cc2c1NC(=O)c1nonc1C	none
CCOC(=O)Cc1cc(=O)n2[nH]c(C)c(-c3ccccc3)c2n1	MIN6 prolif-1 6.1 | MIN6 prolif-2 inactive
COc1cc2c(cc1OC)C(COc1ccccc1OC)N(C(=O)c1ccco1)CC2 (configuration not stated)	MIN6 prolif-1 8.8 | MIN6 prolif-2 inactive
O=C(CC1SC2=NCCN2C1=O)Nc1ccc(Br)cc1 (configuration not stated)	none
O=C(C[C@H]1C/C=C\C[C@@H](Cc2ccc(F)cc2)C(=O)OC[C@@H](Cc2c[nH]c3ccccc23)NC1=O)NCCO	none (no result: Rce1 inhib)
Cc1ccsc1/C=N/NC(=O)CNC(=O)c1cccc([N+](=O)[O-])c1C	MIN6 prolif-1 8.1 | MIN6 prolif-2 inactive
COc1ccc2[nH]c3c(c2c1)CC(C)NC3=O (configuration not stated)	MIN6 prolif-1 7.3 | MIN6 prolif-2 inactive
COCCn1c(SCCCc2ccccc2)nc2c1c(=O)[nH]c(=O)n2C	MIN6 prolif-1 5.5 (no result: Rce1 inhib) | MIN6 prolif-2 inactive
Cc1ccc(S(=O)(=O)NC2=NCN(CCOC(=O)c3ccc([N+](=O)[O-])cc3)CN2)cc1	MIN6 prolif-1 8.4 | MIN6 prolif-2 inactive
C/C(=N/NC(=O)c1ccc(Br)s1)c1ccncc1	MIN6 prolif-1 14.9 | MIN6 prolif-2 inactive
COCCCNC(=S)N/N=C/c1ccc(OC)cc1	none
O=S(=O)(Nc1ccc(Cc2ccncc2)cc1)c1ccc(Br)cc1	none
Cc1cc(C)c(C)c(S(=O)(=O)Nc2ccccc2C(=O)NCCCN2CCOCC2)c1C	MIN6 prolif-1 8.2 | MIN6 prolif-2 inactive
COc1ccc(C(=O)c2c(-c3ccc(OC)cc3)oc3ccccc23)cc1	none (no result: Rce1 inhib)
N#Cc1c(N)oc(-c2ccco2)c1-c1ccco1	none
Cc1ccc(CNC(=O)CCCCn2c(=O)[nH]c3ccsc3c2=O)cc1	none
Cc1ccc(C(c2sc3ncnn3c2O)N2CCC(C)CC2)cc1 (configuration not stated)	MIN6 prolif-1 11.6 | MIN6 prolif-2 inactive
Cn1c2ccccc2n2c(=O)c(Cl)c(-c3ccccc3)c(C#N)c12	MIN6 prolif-1 7.9 | MIN6 prolif-2 inactive
COc1ccc(C2(C)NC(=O)N(Cc3cc(Cl)cc4c3OCOC4)C2=O)cc1OC (configuration not stated)	MIN6 prolif-1 15.1 (no result: Rce1 inhib) | MIN6 prolif-2 inactive
Cc1ccc2c(n1)sc1c(-c3ccccc3)c(C#N)c(N)nc12	MIN6 prolif-1 5.9 | MIN6 prolif-2 inactive
Cc1ccc(-c2nc3c(c(=O)[nH]c(=O)n3CC(C)C)n2CC(C)C)cc1[N+](=O)[O-]	none
Cc1cc(C)c(C)c(S(=O)(=O)Nc2ccccc2C(=O)NCCCn2ccnc2)c1C	none (no result: T cell modulator, MIN6 prolif-1, Yeast superoxide)
